According to ChEMBL document CHEMBL2010708, “Rigid Analogues of Antimitotic Indolobenzazepinones: New Insights into Tubulin Binding via Molecular Modeling” (ACS Med Chem Lett, 2011):

Assays:
KB [1] = experiment: Antiproliferative activity against human KB cells at 1 uM after 72 hrs by fluorescence method; type: functional; conditions: read-out: GI
Method in brief: (§1)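 KB cells. Growth inhibition was recorded as a percentage at fixed 10 and 1 μM concentrations, with IC50 determined separately for selected compounds.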

[2] = Inhibition of tubulin polymerization
KB [3] = experiment: Antiproliferative activity against human KB cells after 72 hrs by fluorescence method; type: functional, cell-based; method in brief: as §1
HCT-15 [4] = experiment: Antiproliferative activity against human HCT15 cells at 1 uM after 72 hrs by fluorescence method; type: functional; conditions: HCT-15, 72 h, read-out: GI
Method in brief: (§2)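 Panel of HCT116, MCF7 and HL60 cancer cells, each paired with a resistant counterpart (HCT15, MCF7R, HL60R). Growth inhibition was recorded as a percentage at 10 and 1 μM of test compound.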

MCF7 [5] = experiment: Antiproliferative activity against human MCF7 cells at 10 uM after 72 hrs by fluorescence method; type: functional; conditions: MCF7, 72 h, read-out: GI; method in brief: as §2
[6] = Antiproliferative activity against human MCF7/R cells at 1 uM after 72 hrs by fluorescence method; type: functional; conditions: MCF7R, read-out: GI; method in brief: as §2
HCT-116 [7] = experiment: Antiproliferative activity against human HCT116 cells at 10 uM after 72 hrs by fluorescence method; type: functional; conditions: HCT-116, 72 h, read-out: GI; method in brief: as §2
[8] = Antiproliferative activity against human HL60R cells at 1 uM after 72 hrs by fluorescence method; type: functional; conditions: read-out: GI; method in brief: as §2
KB [9] = experiment: Antiproliferative activity against human KB cells at 10 uM after 72 hrs by fluorescence method; type: functional; conditions: read-out: GI; method in brief: as §1
MCF7 [10] = experiment: Antiproliferative activity against human MCF7 cells at 1 uM after 72 hrs by fluorescence method; type: functional; conditions: MCF7, 72 h, read-out: GI; method in brief: as §2
[11] = Antiproliferative activity against human HL60R cells at 10 uM after 72 hrs by fluorescence method; type: functional; conditions: read-out: GI; method in brief: as §2
HCT-116 [12] = experiment: Antiproliferative activity against human HCT116 cells at 1 uM after 72 hrs by fluorescence method; type: functional; conditions: HCT-116, 72 h, read-out: GI; method in brief: as §2
HCT-15 [13] = experiment: Antiproliferative activity against human HCT15 cells at 10 uM after 72 hrs by fluorescence method; type: functional; conditions: HCT-15, 72 h, read-out: GI; method in brief: as §2
HL-60 [14] = experiment: Antiproliferative activity against human HL60 cells at 10 uM after 72 hrs by fluorescence method; type: functional; conditions: HL-60, 72 h, read-out: GI; method in brief: as §2
HL-60 [15] = experiment: Antiproliferative activity against human HL60 cells at 1 uM after 72 hrs by fluorescence method; type: functional; conditions: HL-60, 72 h, read-out: GI; method in brief: as §2
[16] = Antiproliferative activity against human MCF7/R cells at 10 uM after 72 hrs by fluorescence method; type: functional; conditions: MCF7R, read-out: GI; method in brief: as §2

IC50 [2] | IC50 (KB [3]) | SMILES | inhibition of growth at 1 µM (KB [1]) | inhibition of growth at 1 µM (HCT-15 [4]) | inhibition of growth at 10 µM (MCF7 [5]) | inhibition of growth at 1 µM [6] | inhibition of growth at 10 µM (HCT-116 [7]) | inhibition of growth at 1 µM [8] | inhibition of growth at 10 µM (KB [9]) | inhibition of growth at 1 µM (MCF7 [10]) | inhibition of growth at 10 µM [11] | inhibition of growth at 1 µM (HCT-116 [12]) | inhibition of growth at 10 µM (HCT-15 [13]) | inhibition of growth at 10 µM (HL-60 [14]) | inhibition of growth at 1 µM (HL-60 [15]) | inhibition of growth at 10 µM [16]
1.8 µM | 0.035 µM | CC[C@@H]1NC(=O)c2[nH]c3ccccc3c2-c2ccccc21 | 100% | 94% | 92% | 84% | 100% | 78% | 100% | 82% | 95% | 85% | 100% | 100% | 90% | 96%
4.1 µM | 0.002 µM | CC[C@H]1c2ccccc2-c2c([nH]c3ccccc23)C(=O)N1C | 100% | 92% | 96% | 75% | 100% | 70% | 100% | 85% | 89% | 91% | 100% | 100% | 85% | 92%
5.3 µM | 0.9 µM | O=C1NC2CCc3cccc(c32)-c2c1[nH]c1ccccc21 (centres undefined) | 63% | 75% | 39% | 67% | 80% | 70% | 81% | 46% | 81% | 64% | 87% | 90% | 83% | 72%
4.2 µM | 5 µM | O=C1c2[nH]c3ccccc3c2-c2ccccc2C2CCCN12 (centres undefined) | 27% | 78% | 55% | 56% | 81% | 49% | 100% | 28% | 80% | 64% | 84% | 84% | 49% | 75%
